The record followed here is publication PMC5350499 (International Journal for Parasitology: Drugs and Drug …, 2017).

Converted amounts (≈) assume the structure as drawn. Like-named read-outs stand apart in the source and are kept apart here. Where only a bound is given, the exact number is not on record here.

Data set [1] deals with P. falciparum HB3 (chloroquine-sensitive). The data set can be described thus: Image-based merozoite egress and invasion assay. Particulars: for effect on merozoite egress and invasion: exposed at 42 hpi (schizont stage) for 24 h, 10 μM per method; for parasite phenotype in sample micrographs: 1 μM at 42 hpi for 24 h (Fig. 4 legend). Format: cell-based, Plasmodium falciparum. The method in brief: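 Sorbitol-synchronized HB3 at 1.5% hematocrit and 5% parasitemia, exposed at 42 hpi for 24 h alongside GlcNAc, E-64 and artemisinin references. Stained with WGA-Alexa Fluor 488 and Mitotracker Red CMXRos (1 nM each, 37 °C, 20 min), then fixed in 4% paraformaldehyde with DAPI. Five fields per well imaged at 405/488/635 nm (40× objective) with automated detection of parasitized erythrocytes.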

The subject of a further data set is β-hematin formation. The data set can be described thus: β-Hematin formation assay. Format: biochemical. Particulars: 100 μM; for %Inhibition of β-hematin formation: average of two separate experiments. The method in brief:
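Compound added with water, acetone and Nonidet P-40, then hematin-DMSO suspension; incubated 6 h at 37 °C with shaking. β-Hematin measured by pyridine ferrochrome method: 5% v/v final pyridine (from water/20% acetone/HEPES/50% pyridine solution), 10 min under the same conditions, absorbance at 405 nm. Chloroquine and 8-hydroxyquinoline run as references.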

Data set [2] concerns P. falciparum Dd2 (chloroquine-resistant). The data set can be described thus: SYBR green I-based parasite viability assay, Dd2 strain. It is filed as cell-based, Plasmodium falciparum. The settings on record: for EC50: Plasmodium falciparum, DD2, 72 h. The method in brief:
(§1)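 Parasites grown in human A+ erythrocytes in RPMI 1640 (25 mM HEPES pH 7.4, 26 mM NaHCO3, 2% dextrose, hypoxanthine, gentamycin, 0.5% Albumax II), 37 °C, 5% CO2. Compound DMSO dilutions (<0.125% DMSO) at 1% parasitemia, 2% hematocrit; chloroquine baseline. After 72 h: frozen at −80 °C, thawed, lysed with saponin/Triton/EDTA buffer containing 0.01% SYBR Green I, 30 min dark at 37 °C; fluorescence read at 485/530 nm. EC50 from 3 experiments × 3 replicates (±SD).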

The subject of data set [3] is P. falciparum 3D7 (chloroquine-sensitive). The data set can be described thus: SYBR green I-based parasite viability assay, 3D7 strain. Format: cell-based. The settings on record: Plasmodium falciparum, 3D7, 72 h. The procedure, abridged:
as §1

The test system of data set [4] is HepG2 human hepatocyte cells. The data set can be described thus: MTS cytotoxicity assay. Format: cell-based. The settings on record: for EC50: Homo sapiens. The method in brief:
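HepG2 seeded at 2500 cells/well in 384-well plates with compound dilutions, 48 h at 37 °C, 5% CO2. MTS reagent added for a further 3 h; absorbance read at 490 nm. EC50 from 3 independent experiments, each in triplicate (±SD).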
For orientation: Tetrazolium assays rely on reduction of a dye to a coloured formazan, in cell work by metabolically active cells.

The test system of data set [5] is P. falciparum Dd2. The data set can be described thus: Stage specificity, YOYO-1 flow cytometry of synchronized cultures. Format: cell-based, Plasmodium falciparum. The settings on record: treated at ring stage (6 hpi), 5× EC50; monitored every 12 h. The procedure, abridged: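 Aliquots taken every 12 h over 48 h. Samples fixed in 0.04% glutaraldehyde/PBS, permeabilized with 0.25% Triton X-100, RNase-treated and stained with YOYO-1. Flow cytometry at 488 nm excitation with a 530/30 filter; DNA content plotted against cell count.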
(In general: A flow cytometer gives signals particle by particle.)

In another data set the test system is P. berghei ANKA. Nature of the data set: Peters' four-day test, murine malaria model. It is filed as in vivo, Plasmodium berghei in balb/c mice. Particulars: 100 mg/kg twice daily oral.
In data set [6] the test system is P. falciparum Dd2. Nature of the data set: Stage specificity, Giemsa-stained thin smears of synchronized cultures. Format: cell-based, Plasmodium falciparum.
For the next data set, the system named is P. falciparum. Nature of the data set: Parasitemia after treatment at late schizont/segmenter stage. It is filed as cell-based, Plasmodium falciparum. Particulars: 5× EC50, 24 h; compared to control cultures.
Data set [7] can be described thus: Aqueous solubility at pH 7.4, UV-visible absorption based method. Format: physicochemical. Particulars: aqueous solution at pH 7.4, pH 7.4, aqueous buffer.
For data set [8], the system named is P. berghei ANKA expressing luciferase. The data set can be described thus: Elimination of existing infection, luciferase IVIS imaging. It is filed as in vivo, Plasmodium berghei in Swiss Webster mice. The settings on record: 100 mg/kg once daily oral, started 72 h post-infection; Swiss Webster mice. The procedure, abridged:
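Swiss Webster mice infected with 10^4 luciferase-expressing P. berghei ANKA on day 0 and grouped at 72 h (n = 5/group). Oral gavage once daily for 5 days: test compound 100 mg/kg, chloroquine 40 mg/kg, or vehicle (2% methylcellulose, 0.5% Tween80). On day 7, D-luciferin 150 mg/kg injected; signal detected and quantified by IVIS.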

A further data set can be described thus: Microsomal stability. It is filed as in vitro ADME. The settings on record: mouse, liver microsomes. (Liver microsomes are vesicles of endoplasmic reticulum, rich in cytochrome P450 enzymes.)
Setting [9] is: HepG2, 48 h, read-out: HepG2 EC50.

With `CC(C)C[C@H](NC(=O)[C@H]1O[C@@H]1C(=O)O)C(=O)NCCCCN=C(N)N` (relative stereo) [Compound E-64, L-trans-epoxysuccinyl-leucylamido-(4-guanidino)butane], the “effect on merozoite egress and invasion” value in [1] is “completely blocks egress”.

In the case of `Oc1cccc2cccnc12` [8-Hydroxyquinoline], the “%Inhibition of β-hematin formation” value with β-hematin formation worked out at 6 ± 0.42%.

`CCN(CC)CCCC(C)Nc1ccnc2cc(Cl)ccc12` (stereo not shown) [Chloroquine, reference compound]: in data set [2] (Dd2 versus 3D7), the “EC50 fold higher in Dd2 compared to 3D7” value turned out to be 15 fold. The EC50 is 172 nM in [2] (read-out: Dd2 EC50), 11 ± 2 nM in data set [3] (read-out: 3D7 EC50) and more than 20000 nM in data set [4] (setting [9]). For the same molecule, the “inhibition of β-hematin formation, in words” value in the data set with β-hematin formation is “complete inhibition”. In addition, in the data set with β-hematin formation, the “%Inhibition of β-hematin formation” value was found to be 100 ± 1.78%.

As to `COc1ccc2nc(/C=C/c3ccccc3)cc(NCCCN(C)C)c2c1` [Compound 8], the EC50 in data set [2] (read-out: Dd2 EC50) stood at 323 ± 40 nM; in data set [3] (read-out: 3D7 EC50), 302 ± 10 nM; in data set [4] (setting [9]), 19900 ± 40 nM.

In the case of `COc1ccc2nc(/C=C/c3ccc(F)cc3)cc(NCCCN(C)C)c2c1` [Compound 9], the results for the concentration for a half-maximal effect (EC50) in data set [2] (read-out: Dd2 EC50), in data set [3] (read-out: 3D7 EC50) and in data set [4] (setting [9]) were 137 ± 50 nM, 299 ± 40 nM and 12600 ± 10 nM, respectively.

Take `COc1ccc2nc(/C=C/c3ccc(C(F)(F)F)cc3)cc(NCCCN(C)C)c2c1` [Compound 10]: the concentration for a half-maximal effect (EC50) in data set [2] (read-out: Dd2 EC50) was 726 ± 40 nM; in [3] (read-out: 3D7 EC50), 605 ± 40 nM; in data set [4] (setting [9]), more than 20000 nM.

Take `COC(=O)c1ccc(/C=C/c2cc(NCCCN(C)C)c3cc(OC)ccc3n2)cc1` [Compound 11]: the results for the EC50 in data set [2] (read-out: Dd2 EC50), in data set [3] (read-out: 3D7 EC50) and in [4] (setting [9]) were 138 ± 60 nM, 294 ± 60 nM and 14900 ± 30 nM, respectively.

Take `COc1ccc2nc(/C=C/c3ccc([N+](=O)[O-])cc3)cc(NCCCN(C)C)c2c1` [Compound 12]: the EC50 in data set [2] (read-out: Dd2 EC50) was determined as 57 ± 30 nM; in data set [3] (read-out: 3D7 EC50), 197 ± 20 nM; in [4] (setting [9]), 15300 ± 50 nM.

Take `COc1ccc2nc(/C=C/c3ccccc3)cc(NCCCN3CCOCC3)c2c1` [Compound 13]: the concentration giving a half-maximal response (EC50) in data set [2] (read-out: Dd2 EC50) was 303 ± 40 nM; in [3] (read-out: 3D7 EC50) it was 373 ± 30 nM; in data set [4] (setting [9]), 18000 ± 40 nM.

For `COc1ccc2nc(/C=C/c3ccc(F)cc3)cc(NCCCN3CCOCC3)c2c1` [Compound 14], the results for the half-maximal effective concentration (EC50) in [2] (read-out: Dd2 EC50), in [3] (read-out: 3D7 EC50) and in data set [4] (setting [9]) were 208 ± 40 nM, 310 ± 20 nM and 13600 ± 50 nM, respectively.

For `COc1ccc2nc(/C=C/c3ccc(C(F)(F)F)cc3)cc(NCCCN3CCOCC3)c2c1` [Compound 15], the EC50 in data set [2] (read-out: Dd2 EC50) was 735 ± 60 nM; in data set [3] (read-out: 3D7 EC50), 599 ± 30 nM; in data set [4] (setting [9]), more than 20000 nM.

As to `COC(=O)c1ccc(/C=C/c2cc(NCCCN3CCOCC3)c3cc(OC)ccc3n2)cc1` [Compound 16], the EC50 in [2] (read-out: Dd2 EC50) amounted to 471 ± 80 nM; in data set [3] (read-out: 3D7 EC50), 322 ± 40 nM; in data set [4] (setting [9]), 12800 ± 20 nM.

In the case of `COc1ccc2nc(/C=C/c3ccc([N+](=O)[O-])cc3)cc(NCCCN3CCOCC3)c2c1` [Compound 17], the 50% effective concentration (EC50) in data set [2] (read-out: Dd2 EC50) was determined as 123 ± 50 nM; in data set [3] (read-out: 3D7 EC50), 193 ± 50 nM; in data set [4] (setting [9]) it was 15700 ± 70 nM.

In the case of `CC(=O)N[C@@H]1[C@@H](O)[C@H](O)[C@@H](CO)O[C@H]1O` [N-acetylglucosamine], in data set [1], the “parasite phenotype in sample micrographs” value is reported as “accumulation of extracellular merozoites”; the “effect on merozoite egress and invasion” value was “blocks invasion”.

As to `CCN(CC)CCCC(C)Nc1cc(/C=C/c2ccc([N+](=O)[O-])cc2)nc2ccc(OC)cc12` (stereo not shown) [UCF 501, 4-Nitro styrylquinoline (NSQ)], the “intraerythrocytic maturation by flow cytometry” value in the data set on P. falciparum Dd2 [5] is on record as “maturation is blocked”. Further, the EC50 in data set [2] (read-out: EC50 Dd2) was 67 ± 8 nM; in data set [3] (read-out: EC50 3D7), 119 ± 3 nM; in data set [4] (HepG2, 48 h, read-out: EC50 HepG2), 12920 ± 70 nM; in data set [4] (HepG2, read-out: EC50 in HepG2 cells) it was 12900 nM. The “inhibition of β-hematin formation, in words” value in the data set with β-hematin formation was “totally inactive”. The “%Inhibition of β-hematin formation” value in the data set with β-hematin formation is reported as 0 ± 0.07%. For the same molecule, the “mice cured of malaria infection” value with P. berghei ANKA (4 days, Balb/c mice, no infection up to day 30) is given as 4/5. Also, the “parasitemia in the one animal not cured, day 22” value in the data set on P. berghei ANKA (day 22) is 0.2%. In the data set with P. berghei ANKA (day 27, euthanized), the “parasitemia in the one animal not cured, day 27” value came out at 40%. Also, the “parasite phenotype in sample micrographs” value in data set [1] is reported as “accumulation of extracellular merozoites”. In addition, in data set [1], the “effect on merozoite egress and invasion” value is given as “blocks invasion”. In [4] (HepG2 EC50 versus Dd2 EC50), this molecule gave a selectivity of 192. Moreover, in the data set with P. falciparum Dd2 [6] (5× EC50, compared to untreated controls), the “ring-infected erythrocytes after exposure at 42 hpi” value was “scarcely seen”. Besides, the blocking merozoite egress entry with P. falciparum Dd2 [6] (5× EC50, treated at 42 hpi) is “inactive”. For the same molecule, the “time to phenotypically observable developmental changes” value in the data set with P. falciparum Dd2 [6] (after treatment, all stages of the intraerythrocytic lifecycle) was not above 12 h. Besides, in the data set on P. falciparum, the “culture parasitemia after exposure at 42 hpi” value is “significant reduction”. The amount in solution in data set [7] (solubility) came to 290 µg/mL (≈ 626 µM). In addition, the “luciferase expressing parasite burden, delayed treatment” value in data set [8] is “almost cleared”. In addition, the amount remaining at 1 h in the data set “Microsomal stability” was determined as 47.8%. Moreover, the half-life in the data set “Microsomal stability” (Microsomal stability t1/2, mouse liver microsomes) worked out at 56.2 min.

For `C[C@@H]1CC[C@H]2[C@@H](C)C(=O)O[C@@H]3O[C@@]4(C)CC[C@@H]1[C@]32OO4` [artemisinin, reference compound], in the data set on P. falciparum Dd2 [5], the “intraerythrocytic maturation by flow cytometry” value was “maturation is blocked”. In [1], the “effect on merozoite egress and invasion” value is listed as “no effect on invasion”. The “culture parasitemia after exposure at 42 hpi” value in the data set with P. falciparum was “does not cause similar marked reduction”.

Broadly, the EC50 is the concentration giving half of the maximal effect. In general, solubility refers to how much of the substance goes into solution per volume. Low readings indicate a poorly soluble substance, high ones a readily soluble substance. A word on the amount remaining: it is the share of the starting amount still present when the sample was taken. A lower amount remaining goes with a greater loss. For orientation: half-life means how long it takes for the measured level to halve.
